Experimental data published in PubChem BioAssay AID624064 (Broad Institute, 2012).
Activity calls are given as the source filed them.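 Rule for the calls: active = fitted curve reaching 35% inhibition at both 405 and 600 nm absorbance, in duplicate, within twice the top valid dose; inactive = the rest, including signal rising instead of falling.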

Key:
[1] = iron-limited Pseudomonas aeruginosa growth inhibition – whole organism, OD600, EDDHA, dry powder, set 7, dose response (AID 624064); conditions: P. aeruginosa growth with EDDHA, OD600, 24-30 h; at 120 µM (top of the series)
How it was run: (§1)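 Material: Pseudomonas aeruginosa whole cells, strain ATCC 15692. Quantity: bacterial inoculum at final OD600 of 0.0000005. Buffer or medium: succinate M9 medium, pH 7.0, iron-limited with 2 µM EDDHA (final). Times: 24-30 h exposure at 37 °C. Signal: absorbance at 600 nm (optical density).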

[2] = tested on: P. aeruginosa growth with EDDHA, OD600, 24-30 h; assay: as above
How it was run: as §1

| Compound | activity change, negative = inhibition [1] | AC35 [2] |
| --- | --- | --- |
| N#CC(c1ccc(Cl)cc1)c1ccccn1 (stereo not given) | -30.8% (inactive) |  |
| N#CC(c1ccc(C(F)(F)F)c(Cl)n1)c1ccccc1OC(F)(F)F (stereo not given) | -8.43% (inactive) |  |
| N#CC(c1ccc(Cl)cc1)N1CCCC1 (stereo not given) | -7.6% (inactive) |  |
| COCCNC(C#N)c1ccc(Cl)cc1 (stereo not given) | -0.512% (inactive) |  |
| CN(C)CCCC(C#N)c1ccc(F)cc1 (stereo not given) | -34.3% (inactive) |  |
| CCCCC(C#N)c1ccc(Cl)cn1 (stereo not given) | -2.96% (inactive) |  |
| CCCCC(C#N)c1ccc(F)cn1 (stereo not given) | -4.82% (inactive) |  |
| CN(C)CCCC(C#N)c1ccc(Cl)cc1 (stereo not given) | -12.9% (inactive) |  |
| CCCCC(C#N)c1ccc(F)cc1 (stereo not given) |  | > 120 µM (inactive) |
| N#CC1c2ccc(Cl)cc2CCc2cccnc21 (stereo not given) | 31.2% (inactive) |  |
| N#CC(c1ccc(F)cc1)c1cccc(Cl)n1 (stereo not given) | -35.8% (inactive) |  |
| Clc1ccc(C(c2cccc(Cl)n2)c2nn[nH]n2)cc1 (stereo not given) | 11.3% (inactive) |  |
| CCCCC(C#N)c1ccc(Cl)cc1 (stereo not given) | 13.2% (inactive) |  |
| CCCCC(C#N)c1ccccn1 (stereo not given) | 11% (inactive) |  |
| COCCOCCC(C#N)c1ccc(F)cc1 (stereo not given) | -18.1% (inactive) |  |
| COCCC(C#N)c1ccc(Cl)cc1 (stereo not given) | -16.8% (inactive) |  |
| N#Cc1cccc(C(C#N)c2ccc(F)cc2)n1 (stereo not given) | -25.4% (inactive) |  |
| COCCOCCC(C#N)c1ccc(Cl)cc1 (stereo not given) | 2.11% (inactive) |  |
| COCCC(C#N)c1ccc(F)cc1 (stereo not given) | -1.09% (inactive) |  |
| CCCCC(c1ccc(Cl)cc1)c1nn[nH]n1 (stereo not given) | -5.82% (inactive) |  |
